According to ChEMBL document CHEMBL1126787 (J Med Chem, 1993):

Columns and labels:
[1] = Half-life period in HSA buffer at 37 C in the presence of human serum albumin; format: ADME; settings: buffer with human serum albumin
[2] = Half-life period in PBS buffer at 37 C in the absence of human serum albumin; format: ADME
Procedure, shortened: (§1)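 Lactone-to-carboxylate hydrolysis of drug (1 μM total) in PBS (137 mM NaCl, 3 mM KCl, 8 mM Na2HPO4, 1 mM KH2PO4, pH 7.4) at 37 °C, with or without 20 mg/mL (290 μM) HSA. Monitored by HPLC over time. t1/2 and equilibrium % lactone fitted to decay profiles by nonlinear least squares. Average of at least three independent kinetic runs.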

[3] = species on record: Homo sapiens; assay: % of lactone form at equilibrium in HSA buffer at 37 C in the presence of human serum albumin; format: functional
[4] = species on record: Homo sapiens; assay: % of lactone form at equilibrium in PBS buffer at 37 C in the absence of human serum albumin; format: functional
[5] = species on record: Homo sapiens; assay: n value for the binding of carboxylate form to human serum albumin (n value = number of amino acid per binding site); format: functional
Procedure, shortened: (§2)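 Fluorescence lifetime titration of lactone or carboxylate form (20 μM total drug) with varying HSA. Phase-shift lifetimes measured with 30 MHz modulated excitation, emission taken through a 500-nm long-pass filter. Free fraction computed as (τ − τB)/(τF − τB). K and n obtained by nonlinear least-squares fit to K = [Db]/[Df][aa]^n, where aa is amino acid residues.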

[6] = species on record: Homo sapiens; assay: n value for the binding of lactone form to human serum albumin (n value = number of amino acid per binding site); format: functional; procedure, shortened: as §2
[7] = species on record: Homo sapiens; assay: Association constant for the binding of carboxylate form to human serum albumin; format: functional; procedure, shortened: as §2
[8] = species on record: Homo sapiens; assay: Association constant for the binding of lactone form to human serum albumin; format: functional; procedure, shortened: as §2
[9] = species on record: Homo sapiens; assay: % of lactone form at equilibrium in human plasma; format: functional
Procedure, shortened: (§3)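 Drug (1 μM) incubated at 37 °C in human plasma, continuously aerated with blood gas to hold pH 7.6 ± 0.1. Lactone hydrolysis followed by HPLC. t1/2 and equilibrium % lactone fitted to decay profiles by nonlinear least squares. Average of at least three independent kinetic runs.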

[10] = Half-life period in human plasma; format: ADME; procedure, shortened: as §3
[11] = Half-life period in HSA buffer at 37 degree C in the presence of human serum albumin; format: ADME; settings: buffer with human serum albumin; procedure, shortened: as §1
[12] = Half-life period in PBS buffer at 37 degree C in the absence of human serum albumin; format: ADME; procedure, shortened: as §1
[13] = species on record: Homo sapiens; assay: % of lactone form at equilibrium in HSA buffer at 37 degree C in the presence of human serum albumin; format: functional; procedure, shortened: as §1
[14] = species on record: Homo sapiens; assay: % of lactone form at equilibrium in PBS buffer at 37 degree C in the absence of human serum albumin; format: functional; procedure, shortened: as §1

SMILES	half-life [1]	half-life [2]	Activity [3]	Activity [4]	Activity [5]	Activity [6]	K [7]	K [8]	Activity [9]	half-life [10]	half-life [11]	half-life [12]	Activity [13]	Activity [14]
CC[C@@]1(O)C(=O)OCc2c1cc1n(c2=O)Cc2cc3cc(O)ccc3nc2-1 [HYDROXYCAMPTOTHECIN]	21.1 min	22.1 min	4%	16%	1.7	1.7	264 1/Maa	135 1/Maa	6%	18.6 min				
CCc1c2c(nc3ccc(O)cc13)-c1cc3c(c(=O)n1C2)COC(=O)[C@]3(O)CC [7-ETHYL-10-HYDROXYCAMPTOTHECIN]		19.9 min					148 1/Maa	636 1/Maa	24%	34.3 min				
CC[C@@]1(O)C(=O)OCc2c1cc1n(c2=O)Cc2cc3ccccc3nc2-1 [CAMPTOTHECIN]					2.3	1.8	4700 1/Maa	30 1/Maa	<0.2%	10.6 min	12.6 min	16.9 min	<0.5%	13%
